Assay results taken from ChEMBL document CHEMBL2146381, “Structure-activity relationship (SAR) study of ethyl 2-amino-6-(3,5-dimethoxyphenyl)-4-(2-ethoxy-2-oxoethyl)-4H-chromene-3-carboxylate (CXL017) and the potential of the lead against multidrug resistance in cancer treatment” (J Med Chem, 2012).

Tests used:
HL-60 [1] = assay: Cytotoxicity against human HL60 cells assessed as cell viability after 48 hrs by celltiter-blue assay; format: functional, cell-based; settings: HL-60, 48 h
Method in brief: (§1)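 Tumour cell growth inhibition was measured in vitro, following the lab's established procedure. IC50 values are the mean of at least two independent experiments, each run in triplicate.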

CCRF-CEM [2] = assay: Ratio of IC50 for human CCRF-CEM/VLB100 cells IC50 for human CCRF-CEM cells; format: functional
Method in brief: (§2)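 Each resistant subline and its matched parental line were tested in the same growth-inhibition assay, with IC50 taken as the mean of at least two independent experiments in triplicate. The MDR/parental IC50 ratio is reported as relative sensitivity: above 1 means resistance, below 1 means collateral sensitivity. Parental lines came from different sources for each resistant pair.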

K562 [3] = assay: Ratio of IC50 for human K562/HHT300 cells to IC50 for human K562 cells; format: functional; method in brief: as §2
HL-60 [4] = assay: Ratio of IC50 for human HL60/ADR cells to IC50 for human HL60 cells; format: functional; method in brief: as §2
CCRF-CEM [5] = assay: Cytotoxicity against human CCRF-CEM cells assessed as cell viability after 48 hrs by celltiter-blue assay; format: functional, cell-based; method in brief: as §1
K562 [6] = assay: Ratio of IC50 for doxorubicin-resistant human K562 cells to IC50 for human K562 cells; format: functional; method in brief: as §2
HL-60 [7] = assay: Ratio of IC50 for doxorubicin-resistant human HL60 cells to IC50 for human HL60 cells; format: functional; method in brief: as §2
HL-60 [8] = assay: Ratio of IC50 for human HL60/MX2 cells to IC50 for human HL60 cells; format: functional; method in brief: as §2
CCRF-CEM [9] = assay: Ratio of IC50 for human CCRF-CEM/C2 cells IC50 for human CCRF-CEM cells; format: functional; method in brief: as §2
K562 [10] = assay: Cytotoxicity against human K562 cells assessed as cell viability after 48 hrs by celltiter-blue assay; format: functional, cell-based; settings: K562, 48 h; method in brief: as §1
CCRF-CEM [11] = assay: Ratio of IC50 for human CCRF-CEM/VM-1-5 cells IC50 for human CCRF-CEM cells; format: functional; method in brief: as §2
HL-60 [12] = assay: Ratio of IC50 for daunorubicin-resistant human HL60 cells to IC50 for human HL60 cells; format: functional; method in brief: as §2

SMILES: CCOC(=O)CC1C(C(=O)OCC)=C(N)Oc2ccc(-c3ccccc3F)cc21 (racemic)
- IC50 (HL-60 [1]): 73 µM

SMILES: C#CCOC(=O)CC1C(C#N)=C(N)Oc2ccc(-c3cccc(N)c3)cc21 (racemic)
- IC50 (HL-60 [1]): 43.9 µM

SMILES: CC[C@]1(O)C[C@H]2CN(CCc3c([nH]c4ccccc34)[C@@](C(=O)OC)(c3cc4c(cc3OC)N(C=O)[C@H]3[C@@](O)(C(=O)OC)[C@H](OC(C)=O)[C@]5(CC)C=CCN6CC[C@]43[C@@H]65)C2)C1 [VINCRISTINE]
- Ratio IC50 (CCRF-CEM [2]): >1000
- Ratio IC50 (K562 [3]): >1000
- Ratio IC50 (HL-60 [4]): 1
- IC50 (CCRF-CEM [5]): 0.00017 µM
- Ratio IC50 (K562 [6]): >1000
- Ratio IC50 (HL-60 [7]): >1000
- IC50 (HL-60 [1]): 6e-05 µM
- Ratio IC50 (HL-60 [8]): 1
- Ratio IC50 (CCRF-CEM [9]): 1
- IC50 (K562 [10]): 0.0001 µM
- Ratio IC50 (CCRF-CEM [11]): 1

SMILES: CC(C)(C)c1ccc(NC(=S)N/N=C2\C(=O)Nc3ccccc32)cc1
- Ratio IC50 (CCRF-CEM [2]): 0.66
- Ratio IC50 (K562 [3]): 0.43
- Ratio IC50 (HL-60 [4]): 0.47
- IC50 (CCRF-CEM [5]): 7.05 µM
- Ratio IC50 (K562 [6]): 0.47
- Ratio IC50 (HL-60 [7]): 1
- IC50 (HL-60 [1]): 6.8 µM
- Ratio IC50 (HL-60 [12]): 0.64
- Ratio IC50 (HL-60 [8]): 0.86
- Ratio IC50 (CCRF-CEM [9]): 0.58
- IC50 (K562 [10]): 26.9 µM
- Ratio IC50 (CCRF-CEM [11]): 2.1

SMILES: CCOC(=O)CC1C(c2nc(-c3ccc(OC)cc3)no2)=C(N)Oc2ccc(-c3cc(OC)cc(OC)c3)cc21 (racemic)
- IC50 (HL-60 [1]): > 80 µM

SMILES: Nc1ccn([C@@H]2O[C@H](CO)[C@@H](O)[C@@H]2O)c(=O)n1 [CYTARABINE]
- Ratio IC50 (CCRF-CEM [2]): 1
- Ratio IC50 (K562 [3]): 7
- Ratio IC50 (HL-60 [4]): 0.1
- IC50 (CCRF-CEM [5]): 0.006 µM
- Ratio IC50 (K562 [6]): 1.5
- Ratio IC50 (HL-60 [7]): 7.5
- IC50 (HL-60 [1]): 0.049 µM
- Ratio IC50 (HL-60 [8]): 0.4
- Ratio IC50 (CCRF-CEM [9]): 4.1
- IC50 (K562 [10]): 14 µM
- Ratio IC50 (CCRF-CEM [11]): 6.5

SMILES: C#CCOC(=O)CC1C(C(=O)OCC)=C(N)Oc2ccc(-c3ccc(NCC)cc3)cc21 (racemic)
- IC50 (HL-60 [1]): 33 µM

SMILES: CCOC(=O)CC1C(C(=O)OCC)=C(N)Oc2ccc(-c3ccccn3)cc21 (racemic)
- IC50 (HL-60 [1]): 76.9 µM

SMILES: C#CCOC(=O)CC1C(C(=O)OCC#C)=C(N)Oc2ccc(-c3cccc(NCCO)c3)cc21 (racemic)
- IC50 (HL-60 [1]): 0.63 µM

SMILES: C#CCOC(=O)CC1C(C(=O)OCC)=C(N)Oc2ccc(-c3cccc(N)c3)cc21 (racemic)
- IC50 (HL-60 [1]): 3.4 µM

SMILES: CCOC(=O)CC1C(C(=O)OCC)=C(N)Oc2ccc(-c3ccnc(OC)c3)cc21 (racemic)
- IC50 (HL-60 [1]): 10.2 µM

SMILES: CCOC(=O)CC1C(C(=O)OCC)=C(N)Oc2ccc(-c3cncnc3)cc21 (racemic)
- IC50 (HL-60 [1]): 37.9 µM

SMILES: CCOC(=O)CC1C(C(=O)OCC)=C(N)Oc2ccc(-c3cccc(F)c3)cc21 (racemic)
- IC50 (HL-60 [1]): 76.4 µM

SMILES: C#CCOC(=O)CC1C(C(=O)OCC#C)=C(N)Oc2ccc(-c3ccc(N(C)C)cc3)cc21 (racemic)
- IC50 (HL-60 [1]): 2.56 µM

SMILES: CCOC(=O)CC1C(C(=O)OC)=C(N)Oc2ccc(-c3cc(OC)cc(OC)c3)cc21 (racemic)
- IC50 (HL-60 [1]): 10.8 µM

SMILES: CCOC(=O)CC1C(C(=O)OCC)=C(N)Oc2ccc(-c3ccc(N)cc3)cc21 (racemic)
- IC50 (HL-60 [1]): 22.3 µM

SMILES: C#CCOC(=O)CC1C(C(=O)OCC#C)=C(N)Oc2ccc(-c3ccc(N)cc3)cc21 (racemic)
- Ratio IC50 (CCRF-CEM [2]): 0.93
- Ratio IC50 (K562 [3]): 1.1
- Ratio IC50 (HL-60 [4]): 0.26
- IC50 (CCRF-CEM [5]): 1.47 µM
- Ratio IC50 (K562 [6]): 1.08
- Ratio IC50 (HL-60 [7]): 0.6
- IC50 (HL-60 [1]): 0.61 µM
- Ratio IC50 (HL-60 [12]): 0.27
- Ratio IC50 (HL-60 [8]): 1
- Ratio IC50 (CCRF-CEM [9]): 0.54
- IC50 (K562 [10]): 2.36 µM
- Ratio IC50 (CCRF-CEM [11]): 0.42

SMILES: CCOC(=O)CC1C(C(=O)OCC)=C(N)Oc2ccc(-c3cc(OC)cc(OC)c3)cc21 (racemic)
- IC50 (HL-60 [1]): 10.7 µM

SMILES: C#CCOC(=O)CC1C(C(=O)OCC)=C(N)Oc2ccc(-c3ccc(N)cc3)cc21 (racemic)
- IC50 (HL-60 [1]): 10.5 µM

SMILES: CCOC(=O)CC1C(C(=O)OCC)=C(N)Oc2ccc(-c3cccs3)cc21 (racemic)
- IC50 (HL-60 [1]): > 80 µM

SMILES: C#CCOC(=O)CC1C(C(=O)OCC#C)=C(N)Oc2ccc(-c3cccc(NC)c3)cc21 (racemic)
- IC50 (HL-60 [1]): 0.88 µM

SMILES: CCOC(=O)CC1C(C(=O)OCC)=C(N)Oc2ccc(-c3cccnc3)cc21 (racemic)
- IC50 (HL-60 [1]): 21.5 µM

SMILES: CCOC(=O)CC1C(C(=O)OCC)=C(N)Oc2ccc(-c3cc(F)cc(F)c3)cc21 (racemic)
- IC50 (HL-60 [1]): 35.9 µM
